Columns and labels:
Format in all cases: binding
[1] = target: Munc13-1 C1 (WT) (Rattus norvegicus, UniProt Q62768, E582H); experiment: intrinsic fluorescence quenching, logistic fit
In short: (§1)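 GST-fused Munc13-1 C1 domain (wild type or Glu-582 mutant) was expressed in E. coli BL21 DE3 gold, affinity-purified and thrombin-cleaved. Protein was held at 1 μM in 50 mM Tris, 100 mM NaCl, pH 7.4. Alcohols were added neat or from a 0.25 M DMSO stock, at 1–250, 1–150 or 1–5 mM depending on the alcohol. After 15 min incubation, samples were excited at 280 nm. Emission at 348–350 nm was buffer-corrected and fitted to a logistic equation; runs were done in triplicate.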

[2] = target: Munc13-1 C1 (WT) (Rattus norvegicus, UniProt Q62768, E582A); experiment: intrinsic fluorescence quenching, logistic fit
In short: as §1

[3] = target: T1, Munc13-1 C1 (WT) (Rattus norvegicus, UniProt Q62768); experiment: intrinsic fluorescence quenching, logistic fit
In short: as §1

[4] = target: Munc13-1 C1 (WT) (Rattus norvegicus, UniProt Q62768, E582L); experiment: intrinsic fluorescence quenching, logistic fit
In short: as §1

[5] = target: T1, Munc13-1 C1 (WT); experiment: photolabeling, LC-MS/MS; details: covalent (photoaffinity), site Glu-582

| Compound | EC50 [1] | EC50 [2] | EC50 [3] | EC50 [4] | photolabeling, LC-MS/MS; fluorescence quenching [5] |
| --- | --- | --- | --- | --- | --- |
| CCCCO [Butanol] | 75.3 ± 1.9 mM | 59.9 ± 0.9 mM | 25.8 ± 1.1 mM | 70.5 ± 1.8 mM | – |
| CCCCCCCCO [Octanol] | 1.1 ± 0.07 mM | 2.6 ± 0.2 mM | 0.7 ± 0.03 mM | 3.3 ± 0.06 mM | – |
| CCO [Ethanol] | – | – | 51.7 ± 2.8 mM | – | – |
| CC1(CCO)N=N1 [3-azibutanol] | – | – | – | – | 3-azibutanol labeled the Munc13-1 C1 at the Glu-582 site |

Reference: PMC3766433 (Journal of neurochemistry, 2013)
